HUVEC inhibit: human endothelial cell proliferation inhibition; HUVEC proliferation, CellTiter-Glo luminescence, 72 h; hits give low values; viability, % at 10 µM (by protocol); 86,000 tested, 1.1% active;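 active means viability at or below 30%; inactive means viability above 30%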
Jurkat tox 60K: cytotoxic compounds reducing Jurkat cell viability; Jurkat E6.1 viability, ATP luminescence, 48 h; inhibition, % at 4 µM; 56,000 tested, 1.2% active;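 active means inhibition above the mean inhibition of all tested compounds plus 3 SD, cut at about 28% in these data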
Lung fibro prol: blocks proliferation of human lung fibroblasts; LL 47 human lung fibroblast viability, ATP luminescence; hits give low values; viability, % at 10 µM; 85,000 tested, 1.1% active; AID 719;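 active means viability at or below 50% in the single dose screen; inactive means viability above 50%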;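 further: compound exposure lasted 72 h before the ATP readout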
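Test system: LL 47 human lung fibroblasts; Quantity: 1,150 cells/well; Buffer or medium: IMEM plus 15% FBS; Dosing: tenfold compound dosing solution, DMSO at 0.1%; Timing: overnight cell rest, 72 h compound treatment at 37 °C; Detection: ATP-based CellTiter-Glo luminescent readout; Read-out basis: viability percentage against median untreated-cell control; Controls: cell-only wells, no compound.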
H69AR inhibit: blocks growth of human H69AR lung tumor cells | H69AR lung tumor viability, ATP luminescence, 72 h; hits give low values | 85,000 tested, 6% active | viability, % at 10 µM;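 active means viability at or below 40%; inactive means viability above 40%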;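 further: multidrug resistant small cell line overexpressing MRP-1 efflux transporter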
A number is an active result; n = inactive; x = not tested or not shown. In the library only some 6.4% were active in any assay of this set; here they are far more common.

SMILES	HUVEC inhibit	Jurkat tox 60K	Lung fibro prol	H69AR inhibit
O=C(NC1CCCC1)c1ccc(CS(=O)(=O)c2ccc(Br)cc2)o1	n	n	n	n
Cc1nc(NC(=O)CSc2nc3cccnc3n2C2CCCCC2)sc1C	n	n	14.0	28.9
COc1cccc(CNC(=O)C2CCCN(S(=O)(=O)c3cccc4nonc34)C2)c1 (configuration not stated)	n	x	n	n
O=C(O)CCC(NS(=O)(=O)c1ccc(-c2ccccc2)cc1)C(=O)O (configuration not stated)	n	x	n	n
CCOc1cccc(NC(=O)C2CC(=O)N(C)C(=Nc3ccccc3)S2)c1 (configuration not stated)	n	n	n	20.8
COc1cc(C)c(C(C)C)cc1S(=O)(=O)n1cnc(C)c1	n	85	n	34
O=C(C#Cc1ccccc1)c1cccc([N+](=O)[O-])c1	n	x	17.9	1.4
Cc1noc(C)c1CSc1nc2ccccc2c(=O)n1-c1ccc(F)cc1F	n	92	n	23
CCOC(=O)c1c(CN2CCN(C)CC2)n(C)c2cc(Br)c(OC)cc12	n	x	n	7.3
CCOc1ccc(CNC(=O)CCCOc2cc(=O)n(C)c3ccccc23)cc1	n	x	n	n
C=CCn1c(SCC(=O)OCC)nc2cc(C(=O)NCc3ccco3)ccc2c1=O	n	x	n	n
O=C(CSc1ncc(-c2ccc(F)cc2)[nH]1)N1CCCCC1	n	n	x	29.4
COc1cc(C(=O)Nc2ccncc2)cc(OC)c1OC	n	n	n	n
Cc1ccc(-n2c(SCC(=O)Nc3ccc4c(c3)OCO4)nnc2-c2cccs2)cc1	n	n	33	9.2
O=C(CSc1nnc(-c2ccncc2)n1-c1ccc(Cl)cc1)NCc1cccs1	n	x	n	n
CC(C)c1cc(NCC2CCCO2)n2c(nc3ccccc32)c1C#N (configuration not stated)	n	x	n	9.7
N#CC(c1ccccc1)c1ccc2c(C(F)(F)F)cc(C(F)(F)F)nc2n1 (configuration not stated)	n	x	39.2	24.2
COc1ccc(NC(=O)C2=C(C)C(=O)OC23CCC(C)CC3)cc1Cl (configuration not stated)	n	x	n	n
CCCCCSc1nc2c(c(=O)[nH]c(=O)n2C)n1CCc1ccccc1	n	n	n	n
COc1ccc(CC(=O)Nc2ccc(-c3noc(COc4ccccc4C)n3)cc2)cc1	n	n	n	n
Cc1ccc(C(=O)c2coc3c2C(=O)C(=O)c2ccccc2-3)cc1	3.5	x	47.0	1.8
CC(=O)c1sc(-c2c(C)nc3sccn23)nc1C1CCCC1	n	n	n	n
CCOc1cc(C2NC(=O)NC(C)=C2C(=O)NCc2ccccc2)c(Cl)cc1O (configuration not stated)	n	x	n	n
CS(=O)(=O)N(CC(=O)NCCC1=CCCCC1)c1ccc2c(c1)OCO2	n	n	n	n
CCCOc1ccc(C(=O)C(CN2CCOCC2)c2ccccc2)cc1 (configuration not stated)	3.0	x	45.5	1.6
SMILES	HUVEC inhibit	Jurkat tox 60K	Lung fibro prol	H69AR inhibit
CCNc1nc(NC(C)C)nc(Oc2ccc(OCCOc3ccccc3)nn2)n1	n	n	n	n
Cc1ccc(Cl)cc1N1CCN(Cc2nnnn2C2CCCCC2)CC1	n	n	n	n
Cc1cccc(OCC(=O)Nc2cccc(-c3nnc(-c4ccccc4)o3)c2)c1C	n	n	n	9.8
Cc1nn(-c2ccccc2)c2[nH]c(=O)c(CNc3ccc(N4CCOCC4)cc3)cc12	n	n	n	18
COc1ccccc1-c1nc(-c2ccccn2)no1	n	n	n	39.7
CCOc1cccc(-c2nnc3sc(-c4ccc(C)cc4)nn23)c1	n	x	n	19
Cc1ccc(C(=O)c2c(C)oc3c2C(=O)C(=O)c2ccccc2-3)cc1	n	x	2.1	1.0
O=C(CSc1nnc(-c2ccc(O)cc2)n1Cc1ccco1)N1CCc2ccccc2C1	n	n	n	n
COC(=O)c1ccccc1NC(=O)C1CC(=O)N(c2ccc(F)cc2)C1 (configuration not stated)	x	n	x	x
Cc1ccc(S(=O)(=O)NCc2ccncc2)cc1	n	76	n	n
CC(C)(C)NS(=O)(=O)c1ccc(OCC(=O)NCCC2=CCCCC2)cc1	n	x	n	n
Nc1n[nH]c(-c2ccccc2)c1-c1ccccc1	n	n	n	n
N#Cc1c(-c2ccc(Cl)cc2)ccn2nc(C3CCCCC3)nc12	n	x	n	31.3
COc1ccc(Oc2cn[nH]c2-c2ccc(O)cc2O)cc1	n	n	n	n
CN=C1S/C(=C\c2cccn2-c2cccc(Br)c2)C(=O)N1C	n	x	n	n
Cc1nc(SCC#N)c2c3c(sc2n1)CCC3	n	n	n	n
COc1ccccc1CN1CCN(C(CC(C)C)c2nnnn2Cc2cccs2)CC1 (configuration not stated)	x	n	x	x
CS(=O)(=O)N(CC(=O)Nc1ccccc1C(=O)NCc1ccco1)c1ccc2c(c1)OCCO2	n	x	n	26.3
N#Cc1c2c(c(NCCN3CCOCC3)n3c1nc1ccccc13)CCCC2	n	n	n	n
Cc1cccc(S(=O)(=O)C(C#N)c2nc3ccccc3nc2N2CCOCC2)c1 (configuration not stated)	n	n	n	n
O=c1cc(N2CCC3(CC2)OCCO3)[nH]c(=O)n1C1CCCCC1	n	n	n	n
Cn1cccc1C(=O)NC(=O)COC(=O)C12CC3CC(CC(O)(C3)C1)C2	n	x	n	n
Cc1cccc(CS(=O)(=O)c2nnc([C@H](Cc3ccccc3)NC(=O)OC(C)(C)C)o2)c1	n	x	n	0.5
O=S(=O)(Nc1cccc2cccnc12)c1ccc(S(=O)(=O)N2CCCC2)cc1	n	n	n	6.0
Cc1ccc(NN2C(=O)C=C(c3ccc(Cl)cc3)C2=O)cc1	n	x	n	2.3
SMILES	HUVEC inhibit	Jurkat tox 60K	Lung fibro prol	H69AR inhibit
Cc1cc(C)nc(Nc2n[nH]c(COc3ccc(Cl)cc3)n2)n1	n	n	n	n
OCCN1CCN(Cc2cc(Br)cc(Br)c2O)CC1	n	n	n	n
COc1cc(C(=O)Nc2cc(-c3ccccc3)[nH]n2)cc(OC)c1OC	n	n	n	25
CC(C)CNC(=O)CCc1c[nH]c2ccccc12	n	x	n	n
COc1ccc(CC(=O)Nc2ccc(-c3noc(-c4cc(OC)c(OC)c(OC)c4)n3)cc2)cc1	n	x	n	21
Cc1ccc(S(=O)(=O)/N=C(\CSC(N)=O)Nc2ccccc2)cc1	n	x	n	24
COc1ccc(Cc2nc(C(=O)Nc3ccc(Cl)cc3)cs2)cc1	21	x	n	n
O=C(Nc1nccs1)c1ccc(S(=O)(=O)NCC2CCCCC2)cc1	n	37.1	n	n
O=C(N/N=C/C(Br)=C/c1ccccc1)c1n[nH]c2c1CCC2	n	x	n	1.8
Cc1ccc(S(=O)(=O)NC(CC(=O)NCC2CCCO2)c2ccco2)cc1 (configuration not stated)	n	n	n	n
Cc1cccc(N2CCN(C(=O)C(Cc3ccccc3)n3cccc3)CC2)c1C (configuration not stated)	n	x	n	22.7
COC(=O)CSc1nnc([C@H](Cc2ccccc2)NC(=O)OC(C)(C)C)o1	n	n	n	n
COc1cccc(C2=CC(c3cccs3)n3nnnc3N2)c1 (configuration not stated)	n	x	n	14.9

Source: PubChem
